“And” between values parts separate entries of the source, which are not always exact repeats. Equal values may be shown once.
Tested on: Fibroblast
Experiment: Multiplex assay against human fibroblast
Assay type: toxicity, cell-based
Procedure, shortened: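 Cells were classed with CellPathfinder machine-learning gating, first as Hoechst high-intensity objects or normal cells, then (normal cells) as healthy, pyknosed or fragmented nuclei, and finally (pyknosed cells) as mitotic or apoptotic. Staining of live cells at seeding used Hoechst33342, BioTracker Green Microtubule Cytoskeleton Dye, MitoTracker Red and Annexin V Alexa Fluor 680, with imaging on a CQ1 microscope at 37°C and 5% CO2 after compound addition. Tubulin, mitochondrial-mass and membrane-permeability phenotypes are per cents of healthy-nucleus cells.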

[1] = 12 h, 1 µM, compound concentration 1 uM
[2] = 12 h, 10 µM, compound concentration 10 uM
[3] = 24 h, 1 µM, compound concentration 1 uM
[4] = 24 h, 10 µM, compound concentration 10 uM
[5] = 48 h, 1 µM, compound concentration 1 uM
[6] = 48 h, 10 µM, compound concentration 10 uM

Compound: c1cc(OCCCN2CCCCC2)ccc1CN1CCCCC1 [JNJ-5207852]
- Population Apoptotic (%) [1]: 37% and 26%
- Population Fragmented Nuclei (%) [1]: 15% and 24%
- Population Healthy Nuclei (%) [1]: 64% and 51%
- Population Hoechst High Intensity Objects (%) [1]: 1% and 7%
- Population Membrane Permeable-Phenotype (%) [1]: 0% and 8%
- Population Mitochondria Different-Phenotype (%) [1]: 2% and 5%
- Population Mitotic Cells (%) [1]: 62% and 73%
- Population Normal (%) [1]: 98% and 92%
- Population Pyknosed Nuclei (%) [1]: 20% and 23%
- Population Tubulin-Different-Phenotype (%) [1]: 26% and 49%
- Total Cell Count [1]: 181 and 153
- Population Apoptotic (%) [2]: 50% and 43%
- Population Fragmented Nuclei (%) [2]: 22% and 36%
- Population Healthy Nuclei (%) [2]: 68% and 42%
- Population Hoechst High Intensity Objects (%) [2]: 1%
- Population Membrane Permeable-Phenotype (%) [2]: 0% and 12%
- Population Mitochondria Different-Phenotype (%) [2]: 6% and 10%
- Population Mitotic Cells (%) [2]: 50% and 56%
- Population Normal (%) [2]: 98%
- Population Pyknosed Nuclei (%) [2]: 9% and 20%
- Population Tubulin-Different-Phenotype (%) [2]: 35% and 60%
- Total Cell Count [2]: 193 and 114
- Population Apoptotic (%) [3]: 38% and 33%
- Population Fragmented Nuclei (%) [3]: 18% and 28%
- Population Healthy Nuclei (%) [3]: 66% and 51%
- Population Hoechst High Intensity Objects (%) [3]: 2% and 5%
- Population Membrane Permeable-Phenotype (%) [3]: 0% and 5%
- Population Mitochondria Different-Phenotype (%) [3]: 2% and 6%
- Population Mitotic Cells (%) [3]: 61% and 66%
- Population Normal (%) [3]: 97% and 95%
- Population Pyknosed Nuclei (%) [3]: 15% and 19%
- Population Tubulin-Different-Phenotype (%) [3]: 23% and 55%
- Total Cell Count [3]: 176 and 160
- Population Apoptotic (%) [4]: 60% and 41%
- Population Fragmented Nuclei (%) [4]: 24% and 45%
- Population Healthy Nuclei (%) [4]: 65% and 38%
- Population Hoechst High Intensity Objects (%) [4]: 1% and 5%
- Population Membrane Permeable-Phenotype (%) [4]: 0% and 4%
- Population Mitochondria Different-Phenotype (%) [4]: 6% and 13%
- Population Mitotic Cells (%) [4]: 40% and 58%
- Population Normal (%) [4]: 99% and 94%
- Population Pyknosed Nuclei (%) [4]: 10% and 15%
- Population Tubulin-Different-Phenotype (%) [4]: 34% and 67%
- Total Cell Count [4]: 201 and 118
- Population Apoptotic (%) [5]: 70% and 44%
- Population Fragmented Nuclei (%) [5]: 18% and 32%
- Population Healthy Nuclei (%) [5]: 63% and 48%
- Population Hoechst High Intensity Objects (%) [5]: 2% and 4%
- Population Membrane Permeable-Phenotype (%) [5]: 0% and 5%
- Population Mitochondria Different-Phenotype (%) [5]: 2%
- Population Mitotic Cells (%) [5]: 29% and 55%
- Population Normal (%) [5]: 97% and 95%
- Population Pyknosed Nuclei (%) [5]: 17% and 18%
- Population Tubulin-Different-Phenotype (%) [5]: 23% and 50%
- Total Cell Count [5]: 184 and 160
- Population Apoptotic (%) [6]: 55% and 30%
- Population Fragmented Nuclei (%) [6]: 19% and 48%
- Population Healthy Nuclei (%) [6]: 70% and 41%
- Population Hoechst High Intensity Objects (%) [6]: 2% and 3%
- Population Membrane Permeable-Phenotype (%) [6]: 0% and 5%
- Population Mitochondria Different-Phenotype (%) [6]: 2% and 11%
- Population Mitotic Cells (%) [6]: 44% and 69%
- Population Normal (%) [6]: 97% and 96%
- Population Pyknosed Nuclei (%) [6]: 9% and 10%
- Population Tubulin-Different-Phenotype (%) [6]: 34% and 66%
- Total Cell Count [6]: 189 and 132

Compound: NCCc1cn(S(=O)(=O)c2c(Cl)nc3sccn23)c2ccccc12.O=C(O)C(=O)O
- Population Apoptotic (%) [1]: 45%
- Population Fragmented Nuclei (%) [1]: 20% and 34%
- Population Healthy Nuclei (%) [1]: 65% and 37%
- Population Hoechst High Intensity Objects (%) [1]: 4% and 3%
- Population Membrane Permeable-Phenotype (%) [1]: 0% and 13%
- Population Mitochondria Different-Phenotype (%) [1]: 5% and 8%
- Population Mitotic Cells (%) [1]: 55% and 54%
- Population Normal (%) [1]: 95% and 96%
- Population Pyknosed Nuclei (%) [1]: 14% and 28%
- Population Tubulin-Different-Phenotype (%) [1]: 40% and 62%
- Total Cell Count [1]: 146 and 170
- Population Apoptotic (%) [2]: 78% and 57%
- Population Fragmented Nuclei (%) [2]: 20% and 24%
- Population Healthy Nuclei (%) [2]: 56% and 44%
- Population Hoechst High Intensity Objects (%) [2]: 6%
- Population Membrane Permeable-Phenotype (%) [2]: 0% and 5%
- Population Mitochondria Different-Phenotype (%) [2]: 40% and 34%
- Population Mitotic Cells (%) [2]: 21% and 42%
- Population Normal (%) [2]: 93%
- Population Pyknosed Nuclei (%) [2]: 22% and 30%
- Population Tubulin-Different-Phenotype (%) [2]: 90% and 89%
- Total Cell Count [2]: 177 and 219
- Population Apoptotic (%) [3]: 50% and 46%
- Population Fragmented Nuclei (%) [3]: 21% and 35%
- Population Healthy Nuclei (%) [3]: 64% and 44%
- Population Hoechst High Intensity Objects (%) [3]: 3% and 4%
- Population Membrane Permeable-Phenotype (%) [3]: 0% and 18%
- Population Mitochondria Different-Phenotype (%) [3]: 13% and 11%
- Population Mitotic Cells (%) [3]: 50% and 53%
- Population Normal (%) [3]: 96% and 95%
- Population Pyknosed Nuclei (%) [3]: 13% and 20%
- Population Tubulin-Different-Phenotype (%) [3]: 42% and 70%
- Total Cell Count [3]: 156 and 166
- Population Apoptotic (%) [4]: 77% and 72%
- Population Fragmented Nuclei (%) [4]: 22% and 30%
- Population Healthy Nuclei (%) [4]: 62% and 51%
- Population Hoechst High Intensity Objects (%) [4]: 3% and 7%
- Population Membrane Permeable-Phenotype (%) [4]: 0% and 5%
- Population Mitochondria Different-Phenotype (%) [4]: 58% and 32%
- Population Mitotic Cells (%) [4]: 22% and 27%
- Population Normal (%) [4]: 96% and 92%
- Population Pyknosed Nuclei (%) [4]: 14% and 18%
- Population Tubulin-Different-Phenotype (%) [4]: 89% and 81%
- Total Cell Count [4]: 193 and 237
- Population Apoptotic (%) [5]: 50% and 54%
- Population Fragmented Nuclei (%) [5]: 27% and 38%
- Population Healthy Nuclei (%) [5]: 63% and 47%
- Population Hoechst High Intensity Objects (%) [5]: 4% and 6%
- Population Membrane Permeable-Phenotype (%) [5]: 2% and 9%
- Population Mitotic Cells (%) [5]: 50% and 45%
- Population Normal (%) [5]: 95% and 93%
- Population Pyknosed Nuclei (%) [5]: 9% and 14%
- Population Tubulin-Different-Phenotype (%) [5]: 46% and 58%
- Total Cell Count [5]: 177 and 166
- Population Apoptotic (%) [6]: 85% and 75%
- Population Fragmented Nuclei (%) [6]: 22% and 31%
- Population Healthy Nuclei (%) [6]: 65% and 59%
- Population Hoechst High Intensity Objects (%) [6]: 7% and 3%
- Population Membrane Permeable-Phenotype (%) [6]: 0% and 3%
- Population Mitochondria Different-Phenotype (%) [6]: 43% and 24%
- Population Mitotic Cells (%) [6]: 14% and 25%
- Population Normal (%) [6]: 92% and 96%
- Population Pyknosed Nuclei (%) [6]: 12% and 8%
- Population Tubulin-Different-Phenotype (%) [6]: 92% and 74%
- Total Cell Count [6]: 189 and 241

Reference: ChEMBL document CHEMBL5724801, “EUbOPEN Chemogenomics Library - Multiplex” (2024)
